What was measured:
[1] = biological target: T1, Polyunsaturated fatty acid 5-lipoxygenase (Homo sapiens, UniProt P09917); test: Inhibition of 5-LO in human neutrophils using arachidonic acid as substrate assessed as reduction in 5-LO product formation preincubated for 15 mins followed by substrate addition measured after 10 mins in presence of Ca2+ ionophore A23187 by HPLC analysis
T1 sequence (P09917 whole entry): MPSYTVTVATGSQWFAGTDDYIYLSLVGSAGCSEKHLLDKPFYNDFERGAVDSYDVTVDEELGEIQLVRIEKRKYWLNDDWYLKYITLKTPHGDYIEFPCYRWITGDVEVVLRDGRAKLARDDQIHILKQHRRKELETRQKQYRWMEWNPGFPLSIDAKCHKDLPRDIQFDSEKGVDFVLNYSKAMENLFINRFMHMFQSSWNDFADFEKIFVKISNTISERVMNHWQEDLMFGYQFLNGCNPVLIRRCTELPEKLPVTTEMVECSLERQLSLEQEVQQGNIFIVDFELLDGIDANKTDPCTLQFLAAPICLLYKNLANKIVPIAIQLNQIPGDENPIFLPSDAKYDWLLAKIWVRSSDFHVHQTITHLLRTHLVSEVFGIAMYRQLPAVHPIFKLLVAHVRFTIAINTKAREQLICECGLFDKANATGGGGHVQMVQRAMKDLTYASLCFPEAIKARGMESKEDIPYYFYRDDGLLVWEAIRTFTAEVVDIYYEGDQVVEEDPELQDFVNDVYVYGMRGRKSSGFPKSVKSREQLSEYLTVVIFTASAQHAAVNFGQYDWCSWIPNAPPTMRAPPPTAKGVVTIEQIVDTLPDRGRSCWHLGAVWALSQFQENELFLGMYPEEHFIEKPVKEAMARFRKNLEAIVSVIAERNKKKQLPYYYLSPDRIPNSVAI
How it was run: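 Human neutrophils (5 × 10^6 in 1 ml PBS with 1 mg/ml glucose) pre-incubated 15 min at 37 °C with compound or 0.1% DMSO, then activated with 1 mM CaCl2 and 2.5 µM A23187, with or without 20 µM AA; 5-LO products measured after 10 min. Residual activity at 10 µM; IC50 by nonlinear regression from 4-5 concentrations; mean ± SEM, n=3-4.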

[2] = biological target: T2, Polyunsaturated fatty acid 5-lipoxygenase (Homo sapiens) (UniProt P09917); test: Inhibition of 5-LO in human M1 macrophages derived from LPS/IFNgamma-polarized human monocyte derived macrophages assessed as effect on 5-HEPE level at 3 uM preincubated for 15 mins followed by Escherichia coli (O6:K2:H1) challenge for 90 mins by LC-MS/MS analysis; parameters: scale not given: the % may be the effect or the level left
T2 sequence (whole entry): T1 sequence (P09917 whole entry)
How it was run: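 Monocytes differentiated 6 days with GM-CSF (20 ng/ml) in RPMI/10% FCS, then polarized 48 h with LPS 100 ng/ml plus IFN-γ 20 ng/ml (M1). Cells (2 × 10^6) in PBS with 1 mM CaCl2 pre-incubated 15 min at 37 °C with 3 µM compound or 0.1% DMSO, then E. coli O6:K2:H1 (1:50) for 90 min. Methanol with deuterated standards added; SPE; UPLC-MS/MS; expressed as % of vehicle.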

[3] = biological target: T3, Polyunsaturated fatty acid lipoxygenase ALOX12 (Homo sapiens) (UniProt P18054); test: Modulation of 12-LO-mediated 14-HDHA level in human M2 macrophages derived from IL4-polarized human monocyte derived macrophages at 3 uM preincubated for 15 mins followed by Escherichia coli (O6:K2:H1) challenge for 90 mins by LC-MS/MS analysis
T3 sequence (whole entry): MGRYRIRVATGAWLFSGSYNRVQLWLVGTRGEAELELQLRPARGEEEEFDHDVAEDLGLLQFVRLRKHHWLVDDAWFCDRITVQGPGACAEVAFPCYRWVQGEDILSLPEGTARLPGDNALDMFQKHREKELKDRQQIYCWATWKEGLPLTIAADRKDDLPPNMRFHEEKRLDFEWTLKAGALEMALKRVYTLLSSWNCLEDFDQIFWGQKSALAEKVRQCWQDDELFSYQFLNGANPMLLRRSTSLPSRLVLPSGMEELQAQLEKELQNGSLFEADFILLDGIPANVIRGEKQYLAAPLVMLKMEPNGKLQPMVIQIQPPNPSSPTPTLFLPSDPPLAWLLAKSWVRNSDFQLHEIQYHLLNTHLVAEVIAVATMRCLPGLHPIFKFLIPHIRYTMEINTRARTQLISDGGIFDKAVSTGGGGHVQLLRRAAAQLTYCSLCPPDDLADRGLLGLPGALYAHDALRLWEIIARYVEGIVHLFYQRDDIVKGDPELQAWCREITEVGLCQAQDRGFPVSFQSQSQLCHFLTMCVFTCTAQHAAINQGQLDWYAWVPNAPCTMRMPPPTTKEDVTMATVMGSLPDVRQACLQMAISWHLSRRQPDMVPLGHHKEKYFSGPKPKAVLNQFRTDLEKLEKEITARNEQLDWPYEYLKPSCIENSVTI
How it was run: (§1)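 Monocytes differentiated 6 days with M-CSF (20 ng/ml), then polarized 48 h with IL-4 20 ng/ml (M2). Cells (2 × 10^6) in PBS/1 mM CaCl2 pre-incubated 15 min at 37 °C with 3 µM compound or 0.1% DMSO, then challenged with E. coli O6:K2:H1 (1:50) for 90 min. Lipid mediators extracted by SPE with deuterated internal standards and quantified by UPLC-MS/MS as % of vehicle.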

Macrophage cell line = test: Modulation of 4-HDHA level in human M2 macrophages derived from IL4-polarized human monocyte derived macrophages at 3 uM preincubated for 15 mins followed by Escherichia coli (O6:K2:H1) challenge for 90 mins by LC-MS/MS analysis; assay type: functional; how it was run: as §1
Homo sapiens = organism: Homo sapiens; test: Modulation of LO-mediated AT-PD1 level in human M2 macrophages derived from IL4-polarized human monocyte derived macrophages at 3 uM preincubated for 15 mins followed by Escherichia coli (O6:K2:H1) challenge for 90 mins by LC-MS/MS analysis; how it was run: as §1
Cyclooxygenase = Cyclooxygenase (Homo sapiens, UniProt P35354+P23219); test: Inhibition of COX1/2 (unknown origin) at 10 uM; assay type: protein assay

## O=C(O)c1ccc(N(Cc2cccc(OCc3ccccc3)c2)S(=O)(=O)c2ccc(-c3ccccc3)cc2)cc1
[1]
  IC50: 400 nM
[2]
  Activity: 23%
[3]
  Activity: 125%
Macrophage cell line
  Activity: 86%
Homo sapiens
  Activity: 106%
Cyclooxygenase
  inhibition (INH): Not Active

— ChEMBL document CHEMBL4270576, “Discovery of a benzenesulfonamide-based dual inhibitor of microsomal prostaglandin E2 synthase-1 and 5-lipoxygenase that favorably modulates lipid mediator biosynthesis in inflammation” (Eur J Med Chem, 2018)
